In the library only some 3.5% were active in any assay of this set; here they are far more common.
rRNA inh HTS = selective bacterial rRNA inhibition in E. coli | GFP signal change (wild-type ribosome), % (test concentration not listed) | hit rate 1.6% among 350,000 | E. coli WT GFP vs humanized-ribosome RFP mutants, fluorescence, 24 h; hits give low values; DMSO median 0, no signal -100;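 active means significant combined selectivity score with lowered wild-type GFP, culture density cut under 30%, mutant RFP and density less affected; inactive means any of these conditions unmet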
HIV Env fusion = blocks HIV Env-driven cell-cell fusion | hit rate 1.1% among 360,000 | inhibition, % at 12.3 µM | HeLa-JRFL Env/CEM21 cell fusion, luciferase;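 active means mean replicate inhibition score of at least 50 and every replicate individually at or above 50; inconclusive means only one of the two criteria met; inactive means mean below 50 and not all replicates reaching 50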;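 further: 0% = plate neutral controls and 100% = maraviroc near 300 nM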
FN deposit inh = fibronectin deposition inhibition | hit rate 0.086% among 350,000 | AH1F fibroblasts, Alexa488-fibronectin deposition fluorescence, overnight | inhibition, % at 12.6 µM | AID 743247;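 active means mean inhibition across replicates of 30% or more, regardless of how many single replicates reach that level; inconclusive means mean under 30% yet at least half of replicates reach 30%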;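 further: positive control wells lacked labelled fibronectin entirely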
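test system = AH1F fibroblasts assembling fluorescent fibronectin matrix | quantity = 10000 AH1F cells per well | buffer or medium = DMEM plus 2% serum, read in PBS | doses = single dose, pinned | incubation = 1 h cell attachment, overnight exposure to compound and label | detection = fluorescence at 485 nm excitation, 525 nm emission | read-out basis = inhibition from reduced deposited-fibronectin fluorescence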
PGC1a acetyl inh = lowers PGC1a acetylation signal in U2OS cells | AlphaScreen anti-acetyl-lysine; with virally co-expressed GCN5 acetyltransferase | inhibition, % at 15.6 µM | hit rate 0.17% among 350,000;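 active means every replicate shows inhibition of at least 40%; inconclusive means mean inhibition at least 40% but some replicate below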;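 further: 0% = neutral control wells and 100% = positive control wells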
PglD inh = blocks C. jejuni PglD acetyltransferase activity; hit rate 0.098% among 360,000; purified PglD enzyme, DTNB colorimetric CoA detection; inhibition, % at 12.5 µM; in the data active means inhibition above about 16%, passing the limit was not always enough; inconclusive means no clear call, values can overlap the other calls
DENV2 CPE rescue = protects cells from dengue virus 2 cytopathic effect; DENV2-infected cells, cytopathic effect rescue, plate reader; CPE inhibition, % at 9.99 µM; hit rate 1.7% among 350,000; AID 651640; in the data active means CPE inhibition above about 20%, passing the limit was not always enough; inconclusive means no clear call, values can overlap the other calls; tested in BHK-21 cells;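 further: 0% = median of neutral control wells and 100% = median of positive control wells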
An asterisk follows results filed as active; [ ] = dose if it differs, or a comment.

`Cc1cc2oc(C(=O)N(Cc3cccs3)C3CCS(=O)(=O)C3)cc(=O)c2cc1Cl` (stereo not drawn) gave rRNA inh HTS -21*, HIV Env fusion 10, FN deposit inh -5, PGC1a acetyl inh 1, PglD inh 3 and DENV2 CPE rescue -8.
`c1cnc(N2CCN(c3nc4ccccc4n4cnnc34)CC2)nc1` gave HIV Env fusion -26 and PglD inh 1.
Screening Cc1ccc(S(=O)(=O)N2[C@@H](c3ccccc3F)C(C(=O)O)=CC[C@H]2c2ccc3c(c2)OCO3)cc1 returned rRNA inh HTS -21*, HIV Env fusion -45, FN deposit inh 4, PglD inh -1 and DENV2 CPE rescue -9.
CC(C)NC(=O)N(C)C[C@@H]1Oc2ccc(NC(=O)CCC(F)(F)F)cc2C(=O)N([C@@H](C)CO)C[C@@H]1C was read as rRNA inh HTS 3, PGC1a acetyl inh 1, PglD inh -1 and DENV2 CPE rescue 0.
Screening Nc1ccc(N=Nc2ccccc2)c(N)n1 returned rRNA inh HTS -24*, HIV Env fusion -154, FN deposit inh 3, PGC1a acetyl inh 10, PglD inh 4 and DENV2 CPE rescue 0.
`CCC(=O)N1[C@H](C#N)[C@H](c2ccccc2-c2cccc(C)c2)[C@@H]1CO` gave rRNA inh HTS 6, FN deposit inh -8, PGC1a acetyl inh -4 and DENV2 CPE rescue 24*.
Screening Cc1cccc(N(Cc2cc(=O)[nH]c3ccccc23)C(=O)C(C)C)c1 returned rRNA inh HTS -15, HIV Env fusion -1, FN deposit inh 1, PGC1a acetyl inh -1, PglD inh 4 and DENV2 CPE rescue 4.
Nc1[nH]c(C(=O)c2ccc(Br)cc2)c(-c2ccc(Br)cc2)c1C(=O)NCCc1c[nH]c2ccccc12 was read as rRNA inh HTS -4, HIV Env fusion 8, FN deposit inh -6 and DENV2 CPE rescue 3.
For O=C(Nc1ccccc1F)N1CCCCN2[C@H](CO)[C@@H](c3ccc(-c4cccnc4)cc3)[C@@H]2C1 the results were rRNA inh HTS -6, PGC1a acetyl inh -6, PglD inh 2 and DENV2 CPE rescue -2.
C[C@@H]1CN([C@H](C)CO)S(=O)(=O)c2ccc(C#CC3CCCC3)cc2O[C@H]1CN(C)C was read as rRNA inh HTS 1, HIV Env fusion inconclusive, FN deposit inh 3, PGC1a acetyl inh -52, PglD inh 5 and DENV2 CPE rescue 61*.
`COc1ccc2c3c(n(C)c2c1)[C@H](CO)N(C(=O)C1CCOCC1)CC31CN(C(=O)C2CC2)C1` gave rRNA inh HTS 8, FN deposit inh -4 and DENV2 CPE rescue 22*.
Screening O=C(C[C@@H]1CC[C@@H]2[C@H](COC[C@@H](O)CN2CC2CCOCC2)O1)NCc1ccc(Cl)cc1 returned rRNA inh HTS 3, HIV Env fusion -8[16.7 µM], FN deposit inh 0, PGC1a acetyl inh -2, PglD inh 1 and DENV2 CPE rescue -1.
Screening CN(Cc1ccccc1)C(=O)CN(C)S(=O)(=O)c1ccc(F)cc1 returned rRNA inh HTS 6, HIV Env fusion -8, FN deposit inh -4 and DENV2 CPE rescue -7.
COc1ccc(/C=C2\CCc3ccccc3C2=O)cc1Cn1cccn1 was read as HIV Env fusion 65*, PGC1a acetyl inh 3 and PglD inh 1.
CC=Cc1ccc2n(c1=O)C[C@H]1[C@H](CO)[C@@H](C(=O)NCCc3cn(C)cn3)N(C(=O)C3CC3)[C@@H]21 (mixture of isomers) was read as rRNA inh HTS 3, PglD inh 3 and DENV2 CPE rescue -3.
Screening COc1ccc(C(C)NC(=S)NCc2ccc(F)cc2)cc1 (stereo not drawn) returned rRNA inh HTS -16, HIV Env fusion -10, PGC1a acetyl inh -5, PglD inh 4 and DENV2 CPE rescue -4.
CN1C(=O)c2cc(NC(=O)c3cccs3)ccc2OC[C@@H]2O[C@H](CC(=O)NCC(F)(F)F)CC[C@H]21 was read as rRNA inh HTS -1, HIV Env fusion -9[16.7 µM], FN deposit inh -4, PGC1a acetyl inh 1, PglD inh 3 and DENV2 CPE rescue 7.
For CCOc1cc(/C=N/N=C(N)N)ccc1OCc1ccc(Cl)cc1 the results were rRNA inh HTS -33, HIV Env fusion -2, FN deposit inh 9, PGC1a acetyl inh 56*, PglD inh -1 and DENV2 CPE rescue -2.
Screening Cc1ccc(S(=O)(=O)N2C[C@@H]3CCCC[C@@H]3[C@@H](C)[C@H]2c2cn(Cc3ccccc3)c3ncccc23)cc1 returned rRNA inh HTS 9, HIV Env fusion 70*, PGC1a acetyl inh -5, PglD inh 0 and DENV2 CPE rescue 15.
CCNC(=O)C[C@H]1CC[C@H]2[C@@H](COC[C@@H](O)CN2C(=O)c2cccnc2)O1 was read as rRNA inh HTS 4, FN deposit inh -5, PGC1a acetyl inh 1, PglD inh -3 and DENV2 CPE rescue -10.
Screening COc1cc(C(=O)NCC(c2ccco2)N2CCc3ccccc32)cc(OC)c1OC (stereo not drawn) returned rRNA inh HTS -8, HIV Env fusion -2, FN deposit inh -2 and DENV2 CPE rescue 92*.
CCOC(=O)N1CCN(CC(=O)Nc2c(C(=O)OC)[nH]c3cccc(Cl)c23)CC1 was read as rRNA inh HTS -15* and DENV2 CPE rescue 4.
